ChEMBL document CHEMBL1123859, “Substituted arylmethyl phenyl ethers. 1. A novel series of 5-lipoxygenase inhibitors and leukotriene antagonists” (J Med Chem, 1987)

Tests used:
[1] = species: Cavia porcellus; test: Percent inhibition of LTC4-induced contraction in guinea pig parenchymal strip test, at a concentration of 30 uM; type: functional
How it was run: (§1)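 Guinea pig lung parenchymal strips were held in a tissue bath. Repeated 1 μM histamine challenges gave a control response used to normalize all later responses. Compounds were first checked at 30 μM alone for intrinsic activity. After preincubation (usually 5 min), strips were challenged with 0.2 nM LTC4. Inhibition of the contraction was scored, and 20% or less counted as ineffective.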

[2] = biological target: T1, Polyunsaturated fatty acid 5-lipoxygenase (Rattus norvegicus) (UniProt P12527); test: IC50 for inhibition of rat neutrophil 5-lipoxygenase (5-LO)
T1 sequence (whole entry): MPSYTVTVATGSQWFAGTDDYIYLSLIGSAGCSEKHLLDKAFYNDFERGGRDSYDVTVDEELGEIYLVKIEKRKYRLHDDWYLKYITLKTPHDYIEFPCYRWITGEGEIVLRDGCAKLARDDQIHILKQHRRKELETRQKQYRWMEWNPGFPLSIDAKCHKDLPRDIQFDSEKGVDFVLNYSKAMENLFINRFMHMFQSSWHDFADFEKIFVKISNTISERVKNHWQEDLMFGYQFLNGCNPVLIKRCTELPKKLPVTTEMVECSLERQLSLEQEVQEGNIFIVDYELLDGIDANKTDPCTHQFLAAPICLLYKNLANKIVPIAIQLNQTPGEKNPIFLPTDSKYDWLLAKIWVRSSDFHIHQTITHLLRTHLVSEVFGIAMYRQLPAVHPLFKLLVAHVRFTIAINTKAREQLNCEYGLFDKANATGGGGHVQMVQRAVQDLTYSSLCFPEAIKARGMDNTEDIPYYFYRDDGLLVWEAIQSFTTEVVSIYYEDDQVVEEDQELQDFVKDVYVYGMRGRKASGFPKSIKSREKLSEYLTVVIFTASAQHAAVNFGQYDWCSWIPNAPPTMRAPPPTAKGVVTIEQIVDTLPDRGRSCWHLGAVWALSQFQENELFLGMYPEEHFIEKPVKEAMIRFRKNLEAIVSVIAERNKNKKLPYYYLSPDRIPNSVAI

[3] = species: Cavia porcellus; test: Percent inhibition of LTC4-induced contraction in guinea pig parenchymal strip test, at a concentration of 20 uM; type: functional; how it was run: as §1
[4] = species: Cavia porcellus; test: Percent inhibition of LTC4-induced contraction in guinea pig parenchymal strip test, at a concentration of 10 uM; type: functional; how it was run: as §1
[5] = biological target: T2, Polyunsaturated fatty acid 5-lipoxygenase (Rattus norvegicus, UniProt P12527); test: Inhibition of rat neutrophil 5- Lipoxygenase (5-LO); details: read-out: I50
T2 sequence (P12527 whole entry): T1 sequence (whole entry)
How it was run: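 Approximately 2 × 10^6 glycogen-elicited rat neutrophils in buffer were incubated for 3 min with 4 μM [14C]arachidonic acid and 0.8 μM calcium ionophore A23187. Net 5-HETE was taken as the cell-containing control minus the buffer-only blank. Each assay was run in triplicate.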

[6] = species: Cavia porcellus; test: Percent inhibition of LTC4-induced contraction in guinea pig parenchymal strip test, at a concentration of 100 uM; type: functional; how it was run: as §1
[7] = species: Cavia porcellus; test: Percent inhibition of LTC4-induced contraction in guinea pig parenchymal strip test, at a concentration of 40 uM; type: functional; how it was run: as §1
[8] = species: Cavia porcellus; test: Percent inhibition of LTC4-induced contraction in guinea pig parenchymal strip test, at a concentration of 22 uM,; type: functional; how it was run: as §1
[9] = biological target: T2, Polyunsaturated fatty acid 5-lipoxygenase; test: Inhibition of rat neutrophil 5- Lipoxygenase (5-LO),; details: read-out: I50
How it was run: (§2)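 Approximately 2 × 10^6 glycogen-elicited rat neutrophils in buffer were incubated for 3 min with 4 μM [14C]arachidonic acid and 0.8 μM calcium ionophore A23187. Net 5-HETE was taken as the cell-containing control minus the buffer-only blank. […] Each assay was run in triplicate.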

[10] = species: Cavia porcellus; test: Percent inhibition of LTC4-induced contraction in guinea pig parenchymal strip test, at a concentration of 15 uM; type: functional; how it was run: as §1
[11] = species: Cavia porcellus; test: Percent inhibition of LTC4-induced contraction in guinea pig parenchymal strip test, at a concentration of 9 uM; type: functional; how it was run: as §1
[12] = species: Cavia porcellus; test: Percent inhibition of LTC4-induced contraction in guinea pig parenchymal strip test, at a concentration of 12 uM; type: functional; how it was run: as §1
[13] = species: Cavia porcellus; test: Percent inhibition of LTC4-induced contraction in guinea pig parenchymal strip test, at a concentration of 3.6 uM; type: functional; how it was run: as §1
[14] = species: Cavia porcellus; test: Percent inhibition of LTC4-induced contraction in guinea pig parenchymal strip test, at a concentration of 19 uM; type: functional; how it was run: as §1
[15] = species: Cavia porcellus; test: Percent inhibition of LTC4-induced contraction in guinea pig parenchymal strip test, at a concentration of 8 uM; type: functional; how it was run: as §1
[16] = biological target: T1, Polyunsaturated fatty acid 5-lipoxygenase (Rattus norvegicus); test: Percent inhibition of rat neutrophil 5- Lipoxygenase (5-LO) at 100 uM; how it was run: as §2

SMILES | inhibition at 30 µM [1] [%] | IC50 [2] [µM] | also measured
CCCCCC(O)c1cccc(OCc2cccc(CN)c2)c1 (centres undefined) | 0 | 36 | 
CCCCCC(O)c1cccc(/C=C/c2ccccc2)c1 (centres undefined) | 12 | 4.5 | 
CCCCC(C)(C)C(O)c1cccc(OCc2ccccc2)c1 (centres undefined) |  | 2.5 | 
CCCCCC(O)c1ccccc1OCc1cccc(C(=O)OC)c1 (centres undefined) |  | 3.2 | inhibition at 20 µM [3]: 50%
CCCCCC(OC)c1cccc(OCc2cccc(C(=O)OC)c2)c1 (centres undefined) | 22 | 10 | 
CCCCCC(O)c1cccc(OCc2ccc(C(=O)OC)cc2)c1 (centres undefined) |  | 3.2 | inhibition at 10 µM [4]: 0%
CCCCCC(O)c1cccc(OCc2cccc(C(N)=O)c2)c1 (centres undefined) |  | 2 | inhibition at 10 µM [4]: 0%
CCCCCC(O)c1cccc(OCc2cccc(C(F)(F)F)c2)c1 (centres undefined) | 10 |  | IC50 [5]: 4 µM
CCCCCC(=O)c1cccc(OCc2cccc(C(N)=O)c2)c1 | 5 | 0.6 | 
CCCCCC(O)c1cccc(OCc2ccc(OCC(=O)OC)cc2)c1 (centres undefined) |  | 4.8 | 
CCCCCC(O)c1cccc(OCc2ccc3ccccc3c2)c1 (centres undefined) | 10 | 5 | 
CCCCCC(O)c1cccc(OCc2ccncc2)c1 (centres undefined) |  | 2.7 | inhibition at 100 µM [6]: 50%
CCCCCC(O)c1cccc(OCc2cccc(CC(=O)O)c2)c1 (centres undefined) |  | 2.5 | inhibition at 40 µM [7]: 50%
CCCCCC(NC)c1cccc(OCc2ccccc2)c1 (centres undefined) | 50 | 22 | 
CCCCCC(O)c1cccc(OCc2cccc(CC(=O)OC)c2)c1 (centres undefined) | 19 | 5.8 | 
CCCCCC(=O)c1cccc(OCc2cccc(C#N)c2)c1 | -30 |  | IC50 [5]: 6 µM
CCCCCC(O)c1cccc(OCc2cccc(C(=O)OC)n2)c1 (centres undefined) |  |  | IC50 [5]: 1.9 µM
CCCCCC(C)(O)c1cccc(OCc2ccccn2)c1 (centres undefined) |  |  | inhibition at 22 µM [8]: 50%; IC50 [5]: 0.43 µM
CCCCCC(=O)c1cccc(OCc2ccccc2)c1 |  | 2 | inhibition at 100 µM [6]: 50%

SMILES | inhibition at 30 µM [1] [%] | IC50 [2] [µM] | also measured
CCCCCC(O)c1cccc(/C=C\c2ccccc2)c1 (centres undefined) | 5 | 6.4 | 
CCCCCC(O)c1cccc(OCc2cccc(C=O)c2)c1 (centres undefined) |  | 4 | 
CCCCCC(O)c1cccc(OCc2cccc(C(=O)OC)c2)c1 (centres undefined) | 20 |  | IC50 [9]: 1 µM
CCCCCC(OC(C)=O)c1cccc(OCc2cccc(C(=O)OC)c2)c1 (centres undefined) | 5 | 5 | 
CCCCC(O)c1cccc(OCc2ccccc2CO)c1 (centres undefined) |  |  | IC50 [5]: 4 µM; inhibition at 15 µM [10]: 50%
CCCCCC(O)c1cccc(OCc2cccc(C#N)c2)c1 (centres undefined) |  | 17 | inhibition at 10 µM [4]: 3%
CCCC/C=C/c1ccc(OCc2cccc(C(=O)OC)c2)cc1 | 26 | > 100 | 
CCCCCC(O)c1cccc(OCc2cccc(C(=O)O)c2)c1 (centres undefined) | 30 |  | IC50 [9]: 20.5 µM
CCCCCC(O)c1cccc(OCc2ccccc2C(=O)OC)c1 (centres undefined) | 23 | 0.6 | 
CCCCCC(O)c1cccc(OCc2ccccc2C(=O)O)c1 (centres undefined) |  | 30 | inhibition at 20 µM [3]: 50%
CCCCCC(O)c1cccc(OCc2cccnc2)c1 (centres undefined) |  | 2.7 | inhibition at 9 µM [11]: 50%
CCCCCC(O)c1cccc(OCc2cccc(C(=O)O)n2)c1 (centres undefined) | 50 |  | IC50 [9]: 5 µM
CCCCCC(C)(O)c1cccc(OCc2ccccc2)c1 (centres undefined) | 10 | 1 | 
CCCCC(C)(C)C(=O)c1cccc(OCc2ccccc2)c1 | 11 |  | IC50 [9]: 7.5 µM
CCCCCC(O)c1cccc(Oc2ccccc2)c1 (centres undefined) | 50 | 1.2 | 
CCCCC(O)c1cccc(OCc2ccccc2C(=O)OC)c1 (centres undefined) | 35 | 2.5 | 
CCCCC(OC1CCCCO1)c1cccc(OCc2ccccc2C(=O)OC)c1 (centres undefined) |  | 14 | 
CCCC/C=C\c1cccc(OCc2ccc3ccccc3n2)c1 |  | > 10 | inhibition at 12 µM [12]: 50%
CCCCCC(O)c1cccc(OCc2ccc3ccccc3n2)c1 (centres undefined) [REV-5901] |  |  | inhibition at 3.6 µM [13]: 50%

SMILES | inhibition at 30 µM [1] [%] | IC50 [2] [µM] | also measured
CCCCC(C)(C)C(C)(O)c1cccc(OCc2ccccc2)c1 (centres undefined) | 10 | 2.4 | 
CCCCCC(O)c1cccc(OCc2cccc(C#N)n2)c1 (centres undefined) |  | 30 | inhibition at 10 µM [4]: 36%
CCCCCC(O)c1cccc(OCc2ccc(C(=O)O)cc2)c1 (centres undefined) | 22 | 21 | 
CCCCCC(O)c1cccc(Oc2ccc3ccccc3n2)c1 (centres undefined) | 26 | 0.35 | 
CCCCC(O)c1cccc(OCc2ccccc2C(=O)O)c1 (centres undefined) |  | 10 | inhibition at 19 µM [14]: 50%
CCCC/C=C(/C)c1ccccc1OCc1cccc(C(=O)OC)c1 | 7 | 5 | 
CCCCC(C)(C)C(O)c1cccc(OCc2cccc(C(=O)OC)c2)c1 (centres undefined) | 0 |  | IC50 [5]: 2 µM
CCCCCC(O)c1cccc(OCc2ccccn2)c1 (centres undefined) | 37 | 0.5 | 
CCCCCC(C)(O)c1cccc(OCc2ccc3ccccc3n2)c1 (centres undefined) |  |  | IC50 [5]: 0.13 µM; inhibition at 8 µM [15]: 50%
CCCCCC(OC1CCCCO1)c1cccc(OCc2cccc(C(=O)OC)c2)c1 (centres undefined) | 0 | 23 | 
CCCCCC(=O)c1cccc(OCc2ccc3ccccc3n2)c1 |  |  | inhibition at 20 µM [3]: 50%; IC50 [5]: 0.37 µM
CCCCC[C@H](O)/C=C/C=C\C/C=C\C/C=C\CCCC(=O)O [ICOMUCRET] |  |  | IC50 [5]: 1.45 µM
CCCCCC(O)c1cccc(OCc2ccccc2)c1 (centres undefined) |  | 2.7 | inhibition at 100 µM [6]: 10%
CCCCC(C)C(O)c1cccc(OCc2ccccc2)c1 (centres undefined) | 0 | 3 | 
CCCCCC(=O)c1cccc(/C=C/c2ccccc2)c1 | 0 | > 100 | 
CCCCCC(=O)c1cccc(/C=C\c2ccccc2)c1 | -20 | 45 | 
CCCCCC(O)c1cccc(COc2ccccc2)c1 (centres undefined) | 19 | 6.7 | 
CCCCCC(O)c1cccc(O)c1 (centres undefined) |  |  | inhibition [16]: 43%
